{
  "source": "paper PMC4097887",
  "about": "(Journal of medicinal chemistry, 2008)",
  "key": {"[1]": {"test_system": "DU-145, MDA-MB-231 and H292 cancer cell lines", "assay": "Proliferation inhibition of the three solid tumor cell lines", "type": "cell-based, human", "in_short": "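DU-145, MDA-MB-231 and H292 cells attached for 24 h and were then treated for 72 h with test compound in Me2SO or with vehicle alone (final Me2SO 0.1%). Medium and compound were replaced at 48 h. Viable cells were measured by tetrazolium (MTS-type) reduction in triplicate per concentration, and IC50 values were calculated from these counts.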"}, "KG-1 AML cells [2]": {"test_system": "KG-1 AML cells", "assay": "KG-1 proliferation inhibition", "type": "cell-based, human", "in_short": "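KG-1 cells in medium with 5% FBS attached overnight and were then exposed to test compound in Me2SO or to Me2SO alone (final 0.1%) for the indicated time. Cells were harvested and counted with a hemocytometer in triplicate wells. Proliferation inhibition is given as IC50 and as percent inhibition at the highest concentration tested.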"}, "KG-1 AML cells [3]": {"test_system": "KG-1 AML cells", "assay": "KG-1 cell apoptosis", "type": "cell-based, human", "in_short": "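Cells in medium with 5% FBS attached overnight, then exposed to test compound in Me2SO or to Me2SO alone (final 0.1%). Exposure was 24 h for HL-60R and 48 h for KG-1. Apoptotic cells were scored by acridine orange staining on at least three replicates and expressed as percent apoptosis.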"}, "[4]": {"test_system": "IGROV ovarian cancer cells", "details": "at antiproliferative IC80 value, propidium iodide staining; cited from earlier work"}, "[5]": {"details": "doses found to induce cancer cell apoptosis in vitro; cited from earlier work"}, "[6]": {"target": "T1, recombinant human small heterodimer partner (SHP) (Homo sapiens, UniProt Q15466)", "T1 sequence (Q15466 1-257)": "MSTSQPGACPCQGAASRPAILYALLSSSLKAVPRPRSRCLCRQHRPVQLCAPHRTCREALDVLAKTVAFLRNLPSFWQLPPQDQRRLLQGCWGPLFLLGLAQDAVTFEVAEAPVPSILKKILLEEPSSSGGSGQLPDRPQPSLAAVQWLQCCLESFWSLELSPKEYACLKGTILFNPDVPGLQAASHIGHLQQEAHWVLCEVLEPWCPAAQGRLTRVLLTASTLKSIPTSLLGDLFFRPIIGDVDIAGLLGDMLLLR", "details": "cited from earlier work"}, "[7]": {"test_system": "human microvascular endothelial (HMVE) cells", "assay": "HMVE cell growth inhibition", "type": "cell-based", "details": "0.5 μM"}, "AML animal model": {"test_system": "AML animal model", "details": "cited from earlier work"}},
  "note": "Marks after values point to notes of the source that are not given here.",
  "data": [
    {"compound": "Nc1ccc(-c2ccc(/C=C/C(=O)O)cc2Cl)cc1C12CC3CC(CC(C3)C1)C2", "note": "[compound 3]", "values": [
      {"measurement": "calculated IC50 values higher than those of 1, three solid tumor cell lines", "setting": "[1]", "result": "3–4 fold"},
      {"measurement": "increase of IC50 for KG-1 proliferation inhibition compared to 1", "setting": "KG-1 AML cells [2]", "result": "~3.6", "unit": "fold"},
      {"measurement": "weakening of KG-1 apoptosis induction relative to 1", "setting": "KG-1 AML cells [3]; 1.0 μM", "result": 67, "unit": "%"},
      {"measurement": "weakening of KG-1 apoptosis induction relative to 1", "setting": "KG-1 AML cells [3]; 5.0 μM", "result": 27, "unit": "%"},
      {"measurement": "KG-1 apoptosis at 48 h (%)", "setting": "KG-1 AML cells [3]; 5.0 μM", "result": "40 ^j %"}
    ]},
    {"compound": "O=C(O)/C=C/c1ccc(-c2ccc(F)cc2)c(Cl)c1", "note": "[compound 5]", "values": [
      {"measurement": "% inhibition of KG-1 proliferation at highest concentration evaluated", "setting": "KG-1 AML cells [2]; 5 μM, 48 h", "result": 0, "unit": "%"}
    ]},
    {"compound": "O=C(O)/C=C/c1ccc(-c2ccc(O)c(C34CC5CC(CC(C5)C3)C4)c2)cc1", "note": "[compound 15, (E)-4-[3′-(1-adamantyl)-4′-hydroxyphenyl]cinnamic acid]", "values": [
      {"measurement": "apoptosis induced in ovarian cancer cell line", "setting": "[4]", "result": 50, "unit": "%"},
      {"measurement": "adverse systemic effects in mice", "setting": "[5]", "result": "produced adverse systemic effects"}
    ]},
    {"compound": "CC(=O)Nc1ccc(-c2ccc(/C=C/C(=O)O)cc2Cl)cc1C12CC3CC(CC(C3)C1)C2", "note": "[compound 2]", "values": [
      {"measurement": "further reduction of KG-1 antiproliferative activity relative to 3", "setting": "KG-1 AML cells [2]; 5.0 μM", "result": 50, "unit": "%"}
    ]},
    {"compound": "O=C(O)c1ccc2cc(-c3ccc(O)c(C45CC6CC(CC(C6)C4)C5)c3)ccc2c1", "note": "[compound 13, 6-[3′-(1-adamantyl)-4′-hydroxyphenyl]-2-naphthoic acid]", "values": [
      {"measurement": "affinity of [5,5′-3H2]AHPN for recombinant human SHP", "setting": "[6]", "result": "low nanomolar affinity"}
    ]},
    {"compound": "CC(C)(C)C#Cc1cc(-c2ccc(/C=C/C(=O)O)cc2Cl)ccc1O", "note": "[compound 6]", "values": [
      {"measurement": "KG-1 antiproliferative activity as fraction of that of 1", "setting": "KG-1 AML cells [2]; 5.0 μM", "result": "approximately one-third"}
    ]},
    {"compound": "O=C(O)/C=C/c1ccc(-c2ccc(O)c(C34CC5CC(CC3C5)C4)c2)c(Cl)c1", "note": "[compound 8]", "values": [
      {"measurement": "calculated IC50 values higher than those of 1, three solid tumor cell lines", "setting": "[1]", "result": "10–20 fold"},
      {"measurement": "KG-1 proliferation inhibition relative to 1", "setting": "KG-1 AML cells [2]; 5.0 μM", "result": 1.2, "unit": "fold"},
      {"measurement": "KG-1 apoptotic activity as % of that exhibited by 1", "setting": "KG-1 AML cells [3]; 5.0 μM", "result": 31, "unit": "%"},
      {"measurement": "KG-1 apoptosis at 48 h (%)", "setting": "KG-1 AML cells [3]; 5.0 μM", "result": "16 ^j %"}
    ]},
    {"compound": "O=C(O)c1ccc2cc(-c3cccc(C45CC6CC(CC(C6)C4)C5)c3)ccc2c1", "note": "[compound 18]", "values": [
      {"measurement": "HMVE cell growth inhibition at 72 h (%)", "setting": "[7]; 72 h (Table 1)", "result": "moderate"}
    ]},
    {"compound": "CC(C)(C)c1cc(-c2ccc3cc(C(=O)O)ccc3c2)ccc1O", "note": "[compound 21]", "values": [
      {"measurement": "reduction of HMVE cell growth inhibition relative to 13", "setting": "[7]", "result": 7, "unit": "fold"}
    ]},
    {"compound": "O=C(O)/C=C/c1ccc(-c2ccc(O)c(C34CC5CC(CC(C5)C3)C4)c2)c(Cl)c1", "note": "[compound 1, (E)-4-[3′-(1-adamantyl)-4′-hydroxyphenyl]-3-chlorocinnamic acid]", "values": [
      {"measurement": "survival in an AML animal model", "setting": "AML animal model", "result": "extension of survival"}
    ]}
  ]
}
